Data published in ChEMBL document CHEMBL4261620, “Design, synthesis, and biological evaluation of 4-chloro-2H-thiochromenes featuring nitrogen-containing side chains as potent antifungal agents” (Bioorg Med Chem Lett, 2018).
Values after ≈ are worked out from the molar mass of the structure shown.

Key:
Candida albicans [1] = test: Antifungal activity against Candida albicans cpcc 400616 after 2 to 7 days by broth microdilution method; assay type: functional
Summary of the method: (§1)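 Broth microdilution in 96-well plates per NCCLS. Compounds and fluconazole reference dissolved in DMSO, serially diluted in growth medium, then inoculum suspension added, final concentrations 128 to 0.25 µg/mL (twofold series). Incubated at 32°C. MIC read visually after 2-7 d.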

Candida albicans [2] = test: Antifungal activity against fluconazole-sensitive Candida albicans ATCC SC5314 after 2 to 7 days by broth microdilution method; assay type: functional; summary of the method: as §1
Candida albicans [3] = test: Antifungal activity against fluconazole-resistant Candida albicans 103 after 2 to 7 days by broth microdilution method; assay type: functional
Summary of the method: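 Broth microdilution per NCCLS. Compounds dissolved in DMSO, serially diluted in growth medium, then inoculum suspension added to give final concentrations of 128 to 0.25 µg/mL (twofold steps). Plates incubated at 32°C. MIC read by visual observation after 2-7 d. Fluconazole served as reference drug.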

Cryptococcus neoformans = test: Antifungal activity against Cryptococcus neoformans cgmcc 2.3161 after 2 to 7 days by broth microdilution method; assay type: functional; summary of the method: as §1
Candida tropicalis = test: Antifungal activity against Candida tropicalis cgmcc 2.3739 after 2 to 7 days by broth microdilution method; assay type: functional; summary of the method: as §1
Aspergillus fumigatus = test: Antifungal activity against Aspergillus fumigatus cgmcc 3.7795 after 2 to 7 days by broth microdilution method; assay type: functional; summary of the method: as §1
A549 = test: Cytotoxicity against human A549 cells by MTT assay; assay type: cell-based
HepG2 = test: Cytotoxicity against human HepG2 cells by MTT assay; assay type: cell-based
HT-29 = test: Cytotoxicity against human HT-29 cells by MTT assay; assay type: cell-based
H9c2 = test: Cytotoxicity against rat H9c2 cells by MTT assay; assay type: cell-based

| Compound | MIC (Candida albicans [1]) | MIC (Candida albicans [2]) | MIC (Candida albicans [3]) | MIC (Cryptococcus neoformans) | MIC (Candida tropicalis) | MIC (Aspergillus fumigatus) | IC50 (A549) | IC50 (HepG2) | IC50 (HT-29) | IC50 (H9c2) |
| --- | --- | --- | --- | --- | --- | --- | --- | --- | --- | --- |
| ClC1=C(CN2CCCCC2)CSc2ccc(Br)cc21 | 32 µg/mL (≈ 89.2 µM) | 8 µg/mL (≈ 22.3 µM) | 64 µg/mL (≈ 178 µM) | 4 µg/mL (≈ 11.2 µM) | 128 µg/mL (≈ 357 µM) | > 128 µg/mL |  |  |  |  |
| Cc1ccc2c(c1)C(=O)CCS2 | 16 µg/mL (≈ 89.8 µM) | 8 µg/mL (≈ 44.9 µM) | 64 µg/mL (≈ 359 µM) | 32 µg/mL (≈ 180 µM) | 4 µg/mL (≈ 22.4 µM) | > 128 µg/mL |  |  |  |  |
| O=CC1=C(Cl)c2cc(F)ccc2SC1 | 64 µg/mL (≈ 280 µM) | 64 µg/mL (≈ 280 µM) | 64 µg/mL (≈ 280 µM) | 32 µg/mL (≈ 140 µM) | 16 µg/mL (≈ 70 µM) | > 128 µg/mL |  |  |  |  |
| Fc1ccc2c(c1)C(Cl)=C(CN1CCCC1)CS2 | 8 µg/mL (≈ 28.2 µM) | 8 µg/mL (≈ 28.2 µM) | 64 µg/mL (≈ 226 µM) | 4 µg/mL (≈ 14.1 µM) | 16 µg/mL (≈ 56.4 µM) | > 128 µg/mL |  |  |  |  |
| Cc1ccc2c(c1)C(Cl)=C(C=O)CS2 | 32 µg/mL (≈ 142 µM) | 16 µg/mL (≈ 71.2 µM) | 64 µg/mL (≈ 285 µM) | 64 µg/mL (≈ 285 µM) | 64 µg/mL (≈ 285 µM) | > 128 µg/mL |  |  |  |  |
| Fc1ccc2c(c1)C(Cl)=C(Cn1ccnc1)CS2 | 16 µg/mL (≈ 57 µM) | 4 µg/mL (≈ 14.2 µM) | 64 µg/mL (≈ 228 µM) | 32 µg/mL (≈ 114 µM) | 8 µg/mL (≈ 28.5 µM) | > 128 µg/mL |  |  |  |  |
| CC(C)NCC1=C(Cl)c2cc(Br)ccc2SC1 | 8 µg/mL (≈ 24 µM) | 4 µg/mL (≈ 12 µM) | 16 µg/mL (≈ 48.1 µM) | 4 µg/mL (≈ 12 µM) | > 128 µg/mL | > 128 µg/mL |  |  |  |  |
| CCN(CC)CC1=C(Cl)c2cc(C)ccc2SC1 | 32 µg/mL (≈ 114 µM) | 32 µg/mL (≈ 114 µM) | 64 µg/mL (≈ 227 µM) | 8 µg/mL (≈ 28.4 µM) | 64 µg/mL (≈ 227 µM) | > 128 µg/mL |  |  |  |  |
| CC(C)N(CC1=C(Cl)c2cc(Cl)ccc2SC1)C(C)C | 4 µg/mL (≈ 12.1 µM) | 4 µg/mL (≈ 12.1 µM) | 64 µg/mL (≈ 194 µM) | 64 µg/mL (≈ 194 µM) | 64 µg/mL (≈ 194 µM) | > 128 µg/mL |  |  |  |  |
| ClC1=C(CN2CCCC2)CSc2ccc(Cl)cc21 | 32 µg/mL (≈ 107 µM) | 1 µg/mL (≈ 3.33 µM) | > 128 µg/mL | 4 µg/mL (≈ 13.3 µM) | 4 µg/mL (≈ 13.3 µM) | > 128 µg/mL |  |  |  |  |
| CCN(CC)CC1=C(Cl)c2cc(F)ccc2SC1 | 8 µg/mL (≈ 28 µM) | 8 µg/mL (≈ 28 µM) | 64 µg/mL (≈ 224 µM) | 2 µg/mL (≈ 7 µM) | 2 µg/mL (≈ 7 µM) | > 128 µg/mL |  |  |  |  |
| Cc1ccc2c(c1)C(Cl)=C(CN1CCCCC1)CS2 | 32 µg/mL (≈ 109 µM) | 16 µg/mL (≈ 54.4 µM) | 128 µg/mL (≈ 436 µM) | 16 µg/mL (≈ 54.4 µM) | 64 µg/mL (≈ 218 µM) | > 128 µg/mL |  |  |  |  |
| CC(C)NCC1=C(Cl)c2cc(F)ccc2SC1 | 8 µg/mL (≈ 29.4 µM) | 2 µg/mL (≈ 7.36 µM) | 64 µg/mL (≈ 235 µM) | 4 µg/mL (≈ 14.7 µM) | 2 µg/mL (≈ 7.36 µM) | 64 µg/mL (≈ 235 µM) |  |  |  |  |
| ClC1=C(Cn2ccnc2)CSc2ccc(Br)cc21 | 64 µg/mL (≈ 187 µM) | 16 µg/mL (≈ 46.8 µM) | > 128 µg/mL | 8 µg/mL (≈ 23.4 µM) | > 128 µg/mL | > 128 µg/mL |  |  |  |  |
| ClC1=C(Cn2cncn2)CSc2ccc(Cl)cc21 | 16 µg/mL (≈ 53.7 µM) | 8 µg/mL (≈ 26.8 µM) | 32 µg/mL (≈ 107 µM) | 4 µg/mL (≈ 13.4 µM) | 32 µg/mL (≈ 107 µM) | > 128 µg/mL |  |  |  |  |
| CN1CCN(CC2=C(Cl)c3cc(Cl)ccc3SC2)CC1 | 32 µg/mL (≈ 97.2 µM) | 16 µg/mL (≈ 48.6 µM) | 64 µg/mL (≈ 194 µM) | 4 µg/mL (≈ 12.1 µM) | 64 µg/mL (≈ 194 µM) | > 128 µg/mL |  |  |  |  |
| O=C1CCSc2ccc(Br)cc21 | 32 µg/mL (≈ 132 µM) | 8 µg/mL (≈ 32.9 µM) | 64 µg/mL (≈ 263 µM) | 64 µg/mL (≈ 263 µM) | 16 µg/mL (≈ 65.8 µM) | > 128 µg/mL |  |  |  |  |
| OC(Cn1cncn1)(Cn1cncn1)c1ccc(F)cc1F [FLUCONAZOLE] | 4 µg/mL (≈ 13.1 µM) | 1 µg/mL (≈ 3.27 µM) | 32 µg/mL (≈ 104 µM) | 1 µg/mL (≈ 3.27 µM) | 2 µg/mL (≈ 6.53 µM) | > 128 µg/mL | > 100 µg/mL | > 100 µg/mL | > 100 µg/mL | > 100 µg/mL |
